ChEMBL document CHEMBL3421533, “The Discovery of Orally Bioavailable Tyrosine Threonine Kinase (TTK) Inhibitors: 3-(4-(heterocyclyl)phenyl)-1H-indazole-5-carboxamides as Anticancer Agents” (J Med Chem, 2015)

Columns and labels:
[1] = target: Aurora kinase B/Inner centromere protein (Homo sapiens, UniProt Q96GD4); assay: Inhibition of AURKB/INCENP (unknown origin) preincubated for 15 mins prior to ATP addition by FRET-based homogenous assay; format: protein-complex assay
Method in brief: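 The enzyme was AURKB/INCENP in a FRET-based homogeneous assay run to kit specifications, with ATP at 128 μM. […] Each IC50 came from a single determination, reported with its standard fitting error.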

[2] = target: T1, Dual specificity protein kinase TTK (Homo sapiens, UniProt P33981); assay: Inhibition of amino terminal GST-fused full length human TTK using His6-SUMO-TTK-N as substrate preincubated for 15 mins prior to ATP addition by indirect ELISA detection system
T1 sequence (P33981 whole entry): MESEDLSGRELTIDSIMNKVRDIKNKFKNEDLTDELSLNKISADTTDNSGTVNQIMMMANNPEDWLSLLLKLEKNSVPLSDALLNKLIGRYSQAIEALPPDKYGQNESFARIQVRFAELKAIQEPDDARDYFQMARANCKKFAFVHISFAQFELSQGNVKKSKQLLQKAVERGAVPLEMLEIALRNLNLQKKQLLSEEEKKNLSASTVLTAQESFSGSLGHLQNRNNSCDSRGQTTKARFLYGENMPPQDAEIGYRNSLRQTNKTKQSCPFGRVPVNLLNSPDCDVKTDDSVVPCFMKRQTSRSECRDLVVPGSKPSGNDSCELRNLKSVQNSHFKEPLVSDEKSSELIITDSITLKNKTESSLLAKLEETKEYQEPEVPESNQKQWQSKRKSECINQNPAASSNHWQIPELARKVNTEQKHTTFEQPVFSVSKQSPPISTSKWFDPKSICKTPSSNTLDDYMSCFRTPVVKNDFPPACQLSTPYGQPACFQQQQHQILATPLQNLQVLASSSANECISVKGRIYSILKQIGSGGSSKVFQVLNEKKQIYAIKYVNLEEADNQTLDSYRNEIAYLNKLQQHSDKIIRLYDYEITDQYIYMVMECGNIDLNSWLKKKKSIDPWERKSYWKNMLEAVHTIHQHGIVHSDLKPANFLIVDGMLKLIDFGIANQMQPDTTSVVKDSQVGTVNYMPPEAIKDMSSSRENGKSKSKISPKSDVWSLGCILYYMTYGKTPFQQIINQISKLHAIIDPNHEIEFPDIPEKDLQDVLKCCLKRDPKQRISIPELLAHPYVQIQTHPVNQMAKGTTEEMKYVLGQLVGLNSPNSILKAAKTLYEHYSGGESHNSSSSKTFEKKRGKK

[3] = Cytotoxicity against human HCT116 cells after 5 days by sulforhodamine B assay; format: functional, HCT-116
Method in brief: (§1)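 Cancer lines were seeded at 800–6000 cells per well according to growth rate, 24 h before compound overlay. After culture, cells were fixed in situ and stained with sulforhodamine B. GI50 values were derived by curve fitting.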

MDA-MB-468 = assay: Cytotoxicity against human MDA-MB-468 cells after 5 days by sulforhodamine B assay; format: functional; method in brief: as §1
[4] = Cytotoxicity against human OVCAR3 cells after 5 days by sulforhodamine B assay; format: functional, OVCAR-3
Cytochrome P450 3A4 = Cytochrome P450 3A4 (Homo sapiens, UniProt P08684); assay: Inhibition of human CYP3A4 using BFC as substrate preincubated for 10 mins followed by enzyme/substrate addition measured after 30 mins by fluorescence assay; format: ADME
[5] = Half life in mouse liver microsomes at 1 uM by LC-MS analysis; format: ADME; settings: liver microsomes
[6] = Half life in rat liver microsomes at 1 uM by LC-MS analysis; format: ADME; settings: liver microsomes
Homo sapiens = species on record: Homo sapiens; assay: Selectivity ratio of IC50 for AURKB/INCENP (unknown origin) to IC50 for amino terminal GST-fused full length human TTK
[7] = Cmax in athymic CD1 nude mouse at 10 mg/kg, po by LC-MS/MS analysis; format: ADME, organism-based; design: dose 10 mg/kg, route oral; settings: athymic CD1 nude, in vivo
[8] = AUCinfinity in athymic CD1 nude mouse at 10 mg/kg, po by LC-MS/MS analysis; format: ADME, organism-based, Plasma; design: time infinity, dose 10 mg/kg, route oral; settings: athymic CD1 nude, plasma
[9] = Homo sapiens, MDA-MB-468, 120 h

Chain of Aurora kinase B/Inner centromere protein (Q96GD4 whole entry): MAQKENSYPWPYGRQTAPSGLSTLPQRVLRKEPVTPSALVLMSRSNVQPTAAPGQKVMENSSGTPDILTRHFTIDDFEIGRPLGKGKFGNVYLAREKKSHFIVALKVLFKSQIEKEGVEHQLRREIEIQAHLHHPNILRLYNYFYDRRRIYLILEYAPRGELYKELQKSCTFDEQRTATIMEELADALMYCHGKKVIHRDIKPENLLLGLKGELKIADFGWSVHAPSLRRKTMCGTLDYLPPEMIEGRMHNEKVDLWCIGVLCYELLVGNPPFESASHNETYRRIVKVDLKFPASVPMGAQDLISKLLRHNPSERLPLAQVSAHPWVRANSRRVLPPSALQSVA
Chain of Aurora kinase B/Inner centromere protein (Q9NQS7 whole entry, further chain): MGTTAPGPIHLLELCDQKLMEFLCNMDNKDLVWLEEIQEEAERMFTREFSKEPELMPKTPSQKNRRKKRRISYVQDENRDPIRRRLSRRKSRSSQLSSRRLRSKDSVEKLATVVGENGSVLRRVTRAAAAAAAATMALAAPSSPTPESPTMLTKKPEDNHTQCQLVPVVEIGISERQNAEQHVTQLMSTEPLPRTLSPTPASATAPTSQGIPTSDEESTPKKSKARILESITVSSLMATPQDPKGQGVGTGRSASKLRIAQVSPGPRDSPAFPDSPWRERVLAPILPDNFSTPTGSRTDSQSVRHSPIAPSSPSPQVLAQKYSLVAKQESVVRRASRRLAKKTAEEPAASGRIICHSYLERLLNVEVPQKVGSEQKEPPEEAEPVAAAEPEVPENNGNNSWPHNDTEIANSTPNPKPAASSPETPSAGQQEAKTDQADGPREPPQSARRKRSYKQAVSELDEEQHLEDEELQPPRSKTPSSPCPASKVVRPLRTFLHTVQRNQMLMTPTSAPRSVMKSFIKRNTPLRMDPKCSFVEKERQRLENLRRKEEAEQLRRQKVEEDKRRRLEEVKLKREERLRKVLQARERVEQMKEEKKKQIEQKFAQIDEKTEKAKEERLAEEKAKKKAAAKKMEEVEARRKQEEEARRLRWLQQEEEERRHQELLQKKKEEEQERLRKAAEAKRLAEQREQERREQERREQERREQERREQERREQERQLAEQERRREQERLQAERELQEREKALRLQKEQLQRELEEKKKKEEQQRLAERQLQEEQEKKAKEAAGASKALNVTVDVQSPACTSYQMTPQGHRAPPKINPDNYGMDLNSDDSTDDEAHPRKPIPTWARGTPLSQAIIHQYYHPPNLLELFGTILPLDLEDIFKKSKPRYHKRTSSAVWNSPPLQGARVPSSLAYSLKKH
Chain of Cytochrome P450 3A4 (P08684 whole entry): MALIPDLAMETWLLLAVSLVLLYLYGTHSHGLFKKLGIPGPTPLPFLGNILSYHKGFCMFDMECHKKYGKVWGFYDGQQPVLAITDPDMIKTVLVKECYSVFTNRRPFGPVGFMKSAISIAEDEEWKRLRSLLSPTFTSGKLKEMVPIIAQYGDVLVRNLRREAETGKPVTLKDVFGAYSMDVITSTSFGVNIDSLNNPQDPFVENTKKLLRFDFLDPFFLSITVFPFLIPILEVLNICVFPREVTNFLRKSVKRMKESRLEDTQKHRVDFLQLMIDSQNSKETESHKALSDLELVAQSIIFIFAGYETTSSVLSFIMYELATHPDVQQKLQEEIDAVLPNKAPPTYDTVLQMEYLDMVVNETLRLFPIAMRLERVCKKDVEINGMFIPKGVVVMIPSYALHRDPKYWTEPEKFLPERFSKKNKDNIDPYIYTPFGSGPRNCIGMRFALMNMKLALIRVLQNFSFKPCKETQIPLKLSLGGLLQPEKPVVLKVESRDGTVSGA

| Structure (SMILES) | IC50 [1] [nM] | IC50 [2] [nM] | GI50 ([3]; Homo sapiens, HCT-116, 120 h) [nM] | GI50 (MDA-MB-468; [9]) [nM] | GI50 ([4]; Homo sapiens, OVCAR-3, 120 h) [nM] | IC50 (Cytochrome P450 3A4) [nM] | half-life at 1 µM [5] [min] | further results |
| --- | --- | --- | --- | --- | --- | --- | --- | --- |
| CN1CCC(Oc2ccc(-c3n[nH]c4ccc(NC(=O)C(c5ccccn5)C5CCCC5)cc34)cc2)CC1 (racemic) | 71 | – | – | – | – | – | – | – |
| O=C(N[C@@H](c1ccccn1)C1CCCC1)c1ccc2[nH]nc(-c3ccc(N4[C@H]5COC[C@H]4CC(O)C5)cc3)c2c1 (stereo not given in full) | 740 | 2.2 | 15 | 140 | 160 | 330 | 60 | half-life at 1 µM [6]: 33 min; Ratio IC50 (Homo sapiens): > 100 |
| CN1CCC(Oc2ccc(-c3n[nH]c4ccc(C(=O)NC(c5ccccc5)C5CC5)cc34)cc2)CC1 (racemic) | 57 | – | – | – | – | – | – | – |
| O=C(N[C@H](c1ccccn1)C1CC1)c1ccc2[nH]nc(-c3ccc(N4[C@H]5CC[C@H]4CC(O)C5)cc3)c2c1 (stereo in doubt; 74) | 530 | 1.2 | 18 | – | – | 2100 | > 60 | GI50 (MDA-MB-468): 16 nM; GI50 [4]: 20 nM; half-life at 1 µM [6]: > 60 min; Cmax [7]: 1600 ng/mL; AUC(0-inf) [8]: 1600 ng·h/mL |
| CN1CCN(c2ccc(-c3n[nH]c4ccc(NC(=O)C(c5ccsc5)N5CCCC5)cc34)cc2S(C)(=O)=O)CC1 (racemic) | – | 18 | 280 | 900 | – | – | – | – |
| NS(=O)(=O)c1cccc(-c2n[nH]c3ccc(C(=O)NC(c4ccccc4)C4CC4)cc23)c1 (stereo not given) | 5000 | – | – | – | – | – | – | – |
| O=C(N[C@@H](c1ccccn1)C1CCCC1)c1ccc2[nH]nc(-c3ccc(N4C5CCC4COC5)cc3)c2c1 | 1400 | – | – | – | – | 360 | – | – |
| O=C(N[C@H](c1ccccn1)C1CCCC1)c1ccc2[nH]nc(-c3ccc(N4C5CCCC4COC5)cc3)c2c1 | 2800 | 8.3 | 25 | 180 | 200 | – | 50 | – |
| O=C(N[C@H](c1ccccc1)C1CC1)c1ccc2[nH]nc(-c3ccc(N4[C@H]5CC[C@H]4CC(O)C5)cc3)c2c1 (stereo not given in full) | 1100 | 2.8 | 22 | 70 | 120 | – | 47 | half-life at 1 µM [6]: 35 min; Ratio IC50 (Homo sapiens): > 100; Cmax [7]: 480 ng/mL; AUC(0-inf) [8]: 670 ng·h/mL |
| CN1CCC(Oc2ccc(-c3n[nH]c4ccc(C(=O)NC(c5ccccn5)C5CCCC5)cc34)cc2)CC1 (racemic) | 180 | – | – | – | – | – | – | – |
| O=C(N[C@H](c1ccccc1F)C1CC1)c1ccc2[nH]nc(-c3ccc(N4C5CCC4COC5)cc3)c2c1 | 470 | – | – | – | – | – | – | – |
| CC(C)C[C@H](NC(=O)c1ccc2[nH]nc(-c3ccc(N4[C@H]5CCC[C@H]4CC(O)C5)cc3)c2c1)c1ccccn1 (stereo not given in full) | 980 | 14 | 150 | 450 | 730 | – | – | Ratio IC50 (Homo sapiens): > 100 |
| O=C(N[C@@H](c1ccccc1F)C1CC1)c1ccc2[nH]nc(-c3ccc(N4C5CCC4COC5)cc3)c2c1 | 980 | – | – | – | – | 240 | – | – |
| CC(C)[C@H](NC(=O)c1ccc2[nH]nc(-c3ccc(N4[C@H]5CC[C@H]4CC(O)C5)cc3)c2c1)c1ccccc1Cl (stereo not given in full) | > 6300 | 6 | 9 | 21 | 7 | – | 34 | half-life at 1 µM [6]: > 60 min; Ratio IC50 (Homo sapiens): > 100; Cmax [7]: 330 ng/mL; AUC(0-inf) [8]: 620 ng·h/mL |
| O=CN1CCC(Oc2ccc(-c3n[nH]c4ccc(C(=O)NC(c5ccccc5)C5CC5)cc34)cc2)CC1 (racemic) | – | 16 | 130 | 360 | – | 1500 | – | – |
| O=C(N[C@H](c1ccccn1)C1CC1)c1ccc2[nH]nc(-c3ccc(N4C5CCC4COC5)cc3)c2c1 | 360 | 1.4 | 2 | 15 | 18 | – | > 60 | half-life at 1 µM [6]: > 60 min |
| O=C(N[C@@H](c1ncccn1)C1CCCC1)c1ccc2[nH]nc(-c3ccc(N4[C@H]5CC[C@H]4CC(O)C5)cc3)c2c1 (stereo not given in full) | 850 | 3.9 | 20 | 150 | 160 | – | > 60 | – |

| Structure (SMILES) | IC50 [1] [nM] | IC50 [2] [nM] | GI50 ([3]; Homo sapiens, HCT-116, 120 h) [nM] | GI50 (MDA-MB-468; [9]) [nM] | GI50 ([4]; Homo sapiens, OVCAR-3, 120 h) [nM] | IC50 (Cytochrome P450 3A4) [nM] | half-life at 1 µM [5] [min] | further results |
| --- | --- | --- | --- | --- | --- | --- | --- | --- |
| O=C(NC(c1ccccc1)C1CC1)c1ccc2[nH]nc(-c3cccc(N4CCOCC4)c3)c2c1 (racemic) | – | 340 | 5600 | 7800 | – | – | – | – |
| CC[C@@H](NC(=O)c1ccc2[nH]nc(-c3ccc(OC4CCN(C)CC4)cc3)c2c1)c1ccccc1Cl | 38 | – | – | – | – | – | – | – |
| O=C(N[C@H](c1ccccn1)C1CCCC1)c1ccc2[nH]nc(-c3ccc(N4[C@H]5CC[C@H]4CC(O)C5)cc3)c2c1 (stereo in doubt; 76) | – | – | – | – | – | – | – | Ratio IC50 (Homo sapiens): > 100 |
| O=C(NCC1(N2CCOCC2)CCCCC1)c1ccc2[nH]nc(-c3ccc(N4CCC(O)CC4)cc3)c2c1 | – | 230 | 48 | 210 | – | – | – | – |
| O=C(N[C@@H](c1ccccn1)C1CCCC1)c1ccc2[nH]nc(-c3ccc(N4[C@H]5CC[C@H]4CC(O)C5)cc3)c2c1 (stereo not given in full) | 1800 | 4.1 | 15 | 30 | 90 | 230 | > 60 | half-life at 1 µM [6]: 22 min; Ratio IC50 (Homo sapiens): > 100 |
| O=C(NCC1(N2CCOCC2)CCCCC1)c1ccc2[nH]nc(-c3ccc(N4C5CCC4COC5)cc3)c2c1 | 800 | 1.1 | 1 | 25 | 17 | – | 2.7 | half-life at 1 µM [6]: 9.6 min |
| O=C(NCC1(N2CCOCC2)CCCCC1)c1ccc2[nH]nc(-c3ccc(N4CC5CCC(C4)O5)cc3)c2c1 | – | 18 | 150 | 650 | 690 | – | – | – |
| CC(C)[C@H](NC(=O)c1ccc2[nH]nc(-c3ccc(N4C5CCC4COC5)cc3)c2c1)c1ccccc1Cl | 1900 | – | – | – | – | 60 | – | – |
| O=C(N[C@@H](c1ccccn1)C1CC1)c1ccc2[nH]nc(-c3ccc(N4[C@H]5CC[C@H]4CC(O)C5)cc3)c2c1 (stereo in doubt; 87) | 1700 | 2.7 | – | – | – | 1400 | – | GI50 [3]: 48 nM; GI50 (MDA-MB-468): 210 nM; GI50 [4]: 310 nM |
| O=CN1CCC(Oc2ccc(-c3n[nH]c4ccc(C(=O)NC(c5ccccn5)C5CC5)cc34)cc2)CC1 (racemic) | 95 | 9.4 | 35 | 260 | – | 1500 | – | – |
| CN1[C@@H]2CC[C@H]1C[C@H](Oc1ccc(-c3n[nH]c4ccc(C(=O)NC(c5ccccc5)C5CC5)cc34)cc1)C2 (mixture of isomers) | – | 7.3 | 33 | 160 | – | – | – | – |
| CN1[C@@H]2CC[C@H]1C[C@@H](Oc1ccc(-c3n[nH]c4ccc(C(=O)NC(c5ccccc5)C5CC5)cc34)cc1)C2 (mixture of isomers) | 93 | 2.8 | 30 | 130 | – | 2400 | – | – |
| CC(C)C[C@@H](NC(=O)c1ccc2[nH]nc(-c3ccc(N4[C@H]5CC[C@H]4CC(O)C5)cc3)c2c1)c1ccccn1 (stereo not given in full) | 1600 | 2.7 | 5 | 26 | 82 | – | > 60 | half-life at 1 µM [6]: 25 min |
| CC(C)C[C@H](NC(=O)c1ccc2[nH]nc(-c3ccc(N4[C@H]5CC[C@H]4CC(O)C5)cc3)c2c1)c1ccccn1 (stereo not given in full) | 1500 | 1.7 | 2 | 17 | 140 | – | > 60 | half-life at 1 µM [6]: 48 min |
| O=C(N[C@H](c1ccccn1)C1CCCC1)c1ccc2[nH]nc(-c3ccc(N4[C@H]5CC[C@H]4CC(O)C5)cc3)c2c1 (stereo in doubt; 88) | – | – | – | – | – | – | – | Ratio IC50 (Homo sapiens): > 100 |
| CC(C)C[C@H](NC(=O)c1ccc2[nH]nc(-c3ccc(N4[C@H]5COC[C@H]4CC(O)C5)cc3)c2c1)c1ccccn1 (mixture of isomers) | 230 | – | – | – | – | – | – | – |
